13 molecules from ChEMBL document CHEMBL1125864, “Folate analogues. 35. Synthesis and biological evaluation of 1-deaza, 3-deaza, and bridge-elongated analogues of N10-propargyl-5,8-dideazafolic acid” (J Med Chem, 1991) can be followed below.

Data set [1] concerns the target Thymidylate synthase (Escherichia coli, UniProt C3SWJ7). As to the kind of experiment: Compound was evaluated for the inhibition of Escherichia coli Thymidylate Synthase. To be noted: read-out: I50.
Another data set deals with SW480. As to the kind of experiment: Compound was evaluated for inhibition of tumor cell growth in SW/480 cell line. As to conditions: Homo sapiens, read-out: I50. In kind it is functional, cell-based. The essentials:
(§1)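 Cells were grown in folate-free RPMI 1640 with 10% dialyzed FCS and 20 nM leucovorin, seeding SW480 at 8000 and MCF-7 at 10000 cells/well. After 24 h at 37 °C and 5% CO₂, drug diluted in leucovorin-free medium was added to triplicate wells for 96 h. Growth was read by MTT reduction (1 h), followed by DMSO solubilization and absorbance.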

Data set [2] deals with Thymidylate synthase (Homo sapiens, UniProt P04818). As to the kind of experiment: Compound was evaluated for the inhibition of human Thymidylate Synthase. To be noted: read-out: I50.
The test system of the next data set is Manca. The experiment in a line: Compound was evaluated for inhibition of tumor cell growth in Manca human lymphoma cell line. In kind it is functional, cell-based. As to conditions: read-out: I50.
A short description of data set [3]: It is the ratio of relative maximum velocity to that of apparent kinetic constant.
The next data set deals with MCF7. The experiment in a line: Compound was evaluated for inhibition of tumor cell growth in MCF-7 cell line. The format is functional, cell-based. As to conditions: Homo sapiens, read-out: I50. The essentials: as §1
The test system of another data set is MOLT-4. The experiment in a line: Compound was evaluated for inhibition of MTX influx into MOLT-4 cells. In kind it is functional, cell-based. To be noted: Homo sapiens, read-out: I50. Summed up:
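MOLT-4 cells were grown in folate-free RPMI-1640 with 10% dialyzed FCS and 20 nM leucovorin, then resuspended in pH 7.4 Tris/bicarbonate buffer with 10 mM DTT at 37 °C. Test compound was added with TLC-purified ³H-MTX at t = 0. Timed aliquots were spun through 1-bromododecane, and pellets were NaOH-extracted and scintillation counted. Rates came from 4–5 linear points at ≤10 min.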

Substrate in data set [4]: C#CCN(Cc1ccc(C(=O)NC(CCC(=O)O)C(=O)O)cc1)Cc1ccc2nc(C)nc(O)c2c1
The experiment in a line: Relative maximum velocity of Folyl-polyglutamate synthase (relative to control of 50 uM aminopterin). As to conditions: Sus scrofa. The essentials: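 Substrate activity was measured with partially purified hog liver FPGS, following an earlier published method. Vmax is expressed relative to a control of 50 μM aminopterin that was run in every experiment. Where activity was weak, relative velocity was reported at 200 μM substrate.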

Sequence of Thymidylate synthase (Homo sapiens, UniProt P04818) (P04818 whole entry): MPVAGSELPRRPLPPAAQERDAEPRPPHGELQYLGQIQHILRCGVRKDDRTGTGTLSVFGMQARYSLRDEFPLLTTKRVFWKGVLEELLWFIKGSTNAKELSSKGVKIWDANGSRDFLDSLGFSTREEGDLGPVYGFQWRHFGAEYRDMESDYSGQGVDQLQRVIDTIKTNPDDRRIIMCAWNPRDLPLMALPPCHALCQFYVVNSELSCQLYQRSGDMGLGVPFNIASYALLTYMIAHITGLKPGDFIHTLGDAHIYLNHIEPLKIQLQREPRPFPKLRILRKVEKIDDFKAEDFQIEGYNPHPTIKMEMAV
Sequence of Thymidylate synthase (Escherichia coli, UniProt C3SWJ7) (C3SWJ7 whole entry): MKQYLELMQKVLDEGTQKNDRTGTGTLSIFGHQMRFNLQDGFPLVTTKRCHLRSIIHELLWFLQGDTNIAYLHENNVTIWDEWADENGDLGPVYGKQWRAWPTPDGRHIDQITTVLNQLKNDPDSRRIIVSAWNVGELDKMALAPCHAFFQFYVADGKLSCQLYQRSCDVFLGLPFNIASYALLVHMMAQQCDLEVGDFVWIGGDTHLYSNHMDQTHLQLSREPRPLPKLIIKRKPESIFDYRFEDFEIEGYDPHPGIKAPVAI

Consider `C#CCN(Cc1ccc2c(c1)C(=O)N[C@H](C)N2)c1ccc(C(=O)NC(CCC(=O)O)C(=O)O)cc1` (stereo partly specified), for which the IC50 came to 1500 nM at Thymidylate synthase [1], 600 nM in the data set with SW480 and 430 nM on Thymidylate synthase [2].

For the molecule `C#CCN(Cc1ccc(C(=O)NC(CCC(=O)O)C(=O)O)cc1)Cc1ccc2c(c1)C(=O)CC(C)=N2` (stereo unspecified), the IC50 in the data set with Manca is over 600 µM; in the data set on SW480, over 50000 nM; at Thymidylate synthase [2] it was 1400 nM.

For `Nc1nc(O)c2c(n1)NCC(CNc1ccc(C(=O)N[C@@H](CCC(=O)O)C(=O)O)cc1)N2` (stereo partly specified), the Ratio in data set [3] turned out to be 32.1.

Consider `C#CCN(Cc1ccc2nc(C)nc(O)c2c1)c1ccc(C(=O)NC(CCC(=O)O)C(=O)O)cc1` (stereo unspecified), for which, in data set [3], the Ratio is 1.33. Further, the IC50 was determined as 45 nM on Thymidylate synthase [1]; 0.013 µM with Manca; 50 nM in the data set on SW480; 10 nM at Thymidylate synthase [2]; 0.007 µM in the data set with MCF7; 1.5 µM in the data set with MOLT-4.

Regarding `C#CCN(Cc1ccc2c(c1)C(=O)C[C@H](C)N2)c1ccc(C(=O)NC(CCC(=O)O)C(=O)O)cc1` (stereo partly specified), the IC50 on Thymidylate synthase [1] was 1880 nM; with SW480, over 100000 nM; at Thymidylate synthase [2], 24000 nM; in the data set on MCF7, over 100 µM; in the data set on MOLT-4, 4.5 µM.

For `C#CCN(Cc1ccc2[nH]c(N)nc(=O)c2c1)c1ccc(C(=O)NC(CCC(=O)O)C(=O)O)cc1` (stereo unspecified), the IC50 in the data set on Manca was found to be 0.56 µM; in the data set on SW480, 800 nM; with MCF7, 0.8 µM; in the data set on MOLT-4 it was 28 µM.

In the case of `C#CCN(Cc1ccc(C(=O)NC(CCC(=O)O)C(=O)O)cc1)Cc1ccc2nc(N)nc(O)c2c1` (stereo unspecified), in data set [3], the Ratio stood at 1.9. Besides, the IC50 at Thymidylate synthase [1] is 201000 nM; with Manca it was over 80 µM; in the data set with SW480 it was over 100000 nM; on Thymidylate synthase [2], 31000 nM; in the data set on MCF7, over 100 µM.

Turning to `C#CCN(Cc1ccc(C(=O)NC(CCC(=O)O)C(=O)O)cc1)Cc1ccc2ccnc(O)c2c1` (stereo unspecified), the Ratio in data set [3] was 0.38. Besides, the IC50 was 9 µM in the data set on Manca; over 100000 nM with SW480; 740 nM at Thymidylate synthase [2]; 22 µM in the data set with MCF7; 4.5 µM in the data set with MOLT-4.

With `CN(Cc1cnc2nc(N)nc(N)c2n1)c1ccc(C(=O)N[C@@H](CCC(=O)O)C(=O)O)cc1` [METHOTREXATE], the IC50 with MOLT-4 turned out to be 1.4 µM.

Turning to `Nc1nc(=O)c2nc(CNc3ccc(C(=O)N[C@@H](CCC(=O)O)C(=O)O)cc3)cnc2[nH]1` [FOLIC ACID], in data set [3], the Ratio is 0.77. Further, the IC50 in the data set on MOLT-4 was over 100 µM.

For the molecule `Nc1nc(=O)c2c([nH]1)NCC(CNc1ccc(C(=O)N[C@H](CCC(=O)O)C(=O)O)cc1)N2C=O` (stereo partly specified), in the data set on MOLT-4, the IC50 came to 3.5 µM.

As for `C#CCN(Cc1ccc(C(=O)NC(CCC(=O)O)C(=O)O)cc1)Cc1ccc2nc(C)nc(O)c2c1` (stereo unspecified), in data set [3], the Ratio was 2.01. The IC50 was 515000 nM at Thymidylate synthase [1]; over 100000 nM with SW480; 83000 nM on Thymidylate synthase [2]; over 100 µM in the data set on MCF7; 7 µM in the data set on MOLT-4.

B1: Folylpolyglutamate synthase, mitochondrial (Homo sapiens), Q05932 (protein)
chain: MSRARSHLRAALFLAAASARGITTQVAARRGLSAWPVPQEPSMEYQDAVRMLNTLQTNAGYLEQVKRQRGDPQTQLEAMELYLARSGLQVEDLDRLNIIHVTGTKGKGSTCAFTECILRSYGLKTGFFSSPHLVQVRERIRINGQPISPELFTKYFWRLYHRLEETKDGSCVSMPPYFRFLTLMAFHVFLQEKVDLAVVEVGIGGAYDCTNIIRKPVVCGVSSLGIDHTSLLGDTVEKIAWQKGGIFKQGVPAFTVLQPEGPLAVLRDRAQQISCPLYLCPMLEALEEGGPPLTLGLEGEHQRSNAALALQLAHCWLQRQDRHGAGEPKASRPGLLWQLPLAPVFQPTSHMRLGLRNTEWPGRTQVLRRGPLTWYLDGAHTASSAQACVRWFRQALQGRERPSGGPEVRVLLFNATGDRDPAALLKLLQPCQFDYAVFCPNLTEVSSTGNADQQNFTVTLDQVLLRCLEHQQHWNHLDEEQASPDLWSAPSPEPGGSASLLLAPHPPHTCSASSLVFSCISHALQWISQGRDPIFQPPSPPKGLLTHPVAHSGASILREAAAIHVLVTGSLHLVGGVLKLLEPALSQ
B1: in data set [4], the Vmax was 138%.
